Measurements reported in ChEMBL document CHEMBL1134852, “A new class of potent nonpeptide luteinizing hormone-releasing hormone (LHRH) antagonists: design and synthesis of 2-phenylimidazo[1,2-a]pyrimidin-5-ones” (Bioorg Med Chem Lett, 2002).

Molecular target: T1, Gonadotropin-releasing hormone receptor (Homo sapiens, UniProt P30968)
T1 sequence (P30968 whole entry): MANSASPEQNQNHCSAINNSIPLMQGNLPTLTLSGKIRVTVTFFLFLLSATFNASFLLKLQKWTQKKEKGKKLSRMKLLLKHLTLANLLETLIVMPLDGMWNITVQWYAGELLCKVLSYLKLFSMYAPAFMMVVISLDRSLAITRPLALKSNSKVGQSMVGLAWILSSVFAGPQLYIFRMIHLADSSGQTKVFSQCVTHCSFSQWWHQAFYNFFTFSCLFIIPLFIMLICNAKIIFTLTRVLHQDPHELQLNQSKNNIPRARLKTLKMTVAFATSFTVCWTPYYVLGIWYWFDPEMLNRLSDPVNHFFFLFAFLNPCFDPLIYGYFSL
Experiment: In vitro inhibition of specific [125I]leuprorelin binding to the cloned human LHRH receptor expressed in chinese hamster ovary cells
Assay type: cell-based, CHO
Method in brief: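 Membranes from CHO cells expressing the receptor (0.2 mg/mL) incubated with [125I][Tyr5]leuprorelin (0.12–0.15 nM) and varied test compound, 60 min at 25 °C, Tris 25 mM/EDTA/0.1% BSA/protease inhibitors buffer, pH 7.5. Stopped with ice-cold buffer, filtered on PEI-coated glass fibre, radioactivity counted. Nonspecific binding with […] unlabeled leuprorelin; IC50 from pseudo-Hill fit.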

IC50 [nM] | Compound
5 | CCOC(=O)c1cn(Cc2c(F)cccc2F)c2nc(-c3ccc(NC(=O)C4CC4)cc3)c(CN(C)Cc3ccccc3)n2c1=O
0.3 | CCNC(=O)Nc1ccc(-c2nc3n(Cc4c(F)cccc4F)cc(C(=O)OC(C)C)c(=O)n3c2CN(C)Cc2ccccc2)cc1
0.7 | CCOC(=O)c1cn(Cc2c(F)cccc2F)c2nc(-c3ccc(NC(=O)NOC)cc3)c(CN(C)Cc3ccccc3)n2c1=O
0.4 | CONC(=O)Nc1ccc(-c2nc3n(Cc4c(F)cccc4F)cc(C(=O)OC(C)C)c(=O)n3c2CN(C)Cc2ccccc2)cc1
10 | CCOC(=O)c1cn(Cc2c(F)cccc2F)c2nc(-c3ccc(NC(=O)CC)cc3)c(CN(C)Cc3ccccc3)n2c1=O
20 | CCOC(=O)c1cn(Cc2c(F)cccc2F)c2nc(-c3ccc(NC(=O)c4ccccc4)cc3)c(CN(C)Cc3ccccc3)n2c1=O
30 | CCOC(=O)c1cn(Cc2c(F)cccc2F)c2nc(-c3ccc(NC(=O)C(C)C)cc3)c(CN(C)Cc3ccccc3)n2c1=O
3 | CCOC(=O)c1cn(Cc2c(F)cccc2F)c2nc(-c3ccc(NC(=O)c4ccoc4)cc3)c(CN(C)Cc3ccccc3)n2c1=O
7 | CCOC(=O)c1cn(Cc2c(F)cccc2F)c2nc(-c3ccc(NC(=O)c4ccsc4)cc3)c(CN(C)Cc3ccccc3)n2c1=O
3 | C=CC(=O)Nc1ccc(-c2nc3n(Cc4c(F)cccc4F)cc(C(=O)OCC)c(=O)n3c2CN(C)Cc2ccccc2)cc1
